Experimental data of several laboratories.
Each line is one published result; the experiments were not run side by side.
SLC6A4: Sodium-dependent serotonin transporter (SLC6A4, Homo sapiens, UniProt P31645)
rep main protease: Replicase polyprotein 1ab, main protease (rep, Porcine epidemic diarrhea virus, UniProt P0C6Y4)
rep papain-like protease: Replicase polyprotein 1ab, papain-like protease (rep, Porcine epidemic diarrhea virus, UniProt P0C6Y4)

`O[C@@H]1[C@H](O)[C@@H]2C[C@@H]2[C@H]1n1cnc2c(NCCC3CC3)ncnc21` gave an inhibition of 14% (SLC6A4; ligand displacement, radioligand; 10 µM, cell membranes).
`O=C(NCc1cc(O)c(O)c(Br)c1)c1ccc(Cl)nc1` has an inhibition of 6.11% (rep main protease; enzyme activity, inhibitor, FRET; 10 µM).
With `CCOC(=O)[C@@]12C[C@@H]1[C@@H](n1ccc3c(NCCCCc4ccccc4)nc(C#Cc4ccccc4)nc31)[C@H](O)[C@@H]2O` the inhibition was 9% (SLC6A4; ligand displacement, radioligand; 10 µM).
`COc1cc(-c2cc(C(C)=O)n3ccccc23)c(OC)cc1Cn1ccnc1` has a ΔTm of 2.1 °C (Bromodomain adjacent to zinc finger domain protein 2B, bromodomain (BAZ2B, Homo sapiens, UniProt Q9UIF8); thermal stability, DSF).
`CSc1nc(NCCC2CC2)c2ncn([C@H]3[C@H](O)[C@H](O)[C@@H]4C[C@@H]43)c2n1` gave an inhibition of 17% (SLC6A4; ligand displacement, radioligand; 10 µM).
With `O=C(O)c1cccc(-c2noc(-c3ccccc3F)n2)c1` the kon was 3060 M⁻¹ s⁻¹ (Flavin reductase (NADPH) (BLVRB, Homo sapiens, UniProt P30043); binding, SPR).
`O=C(NCc1cc(O)c(O)c(Br)c1)c1ccncc1Cl` gave an inhibition of 44.4% (rep papain-like protease; enzyme activity, inhibitor, FRET; 10 µM).
For `C1=C/COCc2cc(ccc2OCCN2CCCC2)Nc2nccc(n2)-c2cccc(c2)COC/1`, the remaining binding was 75% (Serine/threonine-protein kinase Nek2 (NEK2, Homo sapiens, UniProt P51955); binding; 0.1 µM).
The remaining binding of `CCCCC(=O)Nc1ccc(-c2ccc3ncn(CCC)c(=O)c3c2)cn1` is reported as 93% (Rhodopsin kinase GRK7 (GRK7, Homo sapiens, UniProt Q8WTQ7); binding, competition with immobilised ligand; 0.5 µM).
With `O=C(NCc1cc(O)c(O)c(Br)c1)c1cccc(C(F)(F)F)c1` the inhibition was 102% (rep papain-like protease; enzyme activity, inhibitor, FRET; 10 µM).
For `N#CC[C@@]12C[C@@H]1[C@@H](n1cnc3c(NCCCCCCc4ccccc4)nc(I)nc31)[C@H](O)[C@@H]2O`, the inhibition was 56% (SLC6A4; ligand displacement, radioligand; 10 µM).
`Cc1cc(O)c(-c2ccc([C@@H](C)CN(C)C)cc2)c2c1[nH]c(=O)c1sccc12` has an inhibition of -8.71% (Calcium/calmodulin-dependent protein kinase type 1D (CAMK1D, Homo sapiens, UniProt Q8IU85); cell-free assay, inhibitor; 0.1 µM, lysate).
The inhibition of `CCOC(=O)[C@@]12C[C@@H]1[C@@H](n1cnc3c(NCCCCCc4ccccc4)nc(C#Cc4ccc(Cl)s4)nc31)[C@H](O)[C@@H]2O` is reported as -14% (SLC6A4; ligand displacement, radioligand; 10 µM).
For `COc1cc(CNC(=O)CC(c2ccc(Cl)cc2)C(C)C)cc(Br)c1OC` (stereo not shown), the inhibition was 33% (rep main protease; enzyme activity, inhibitor, FRET; 10 µM).
`CCOC(=O)[C@@]12C[C@@H]1[C@@H](n1cnc3c(NCCCCCc4ccccc4)nc(I)nc31)[C@H](O)[C@@H]2O` gave an inhibition of 48% (SLC6A4; ligand displacement, radioligand; 10 µM).
For `O=C(NCc1cc(O)c(O)c(Br)c1)c1ccc2ccccc2n1`, the inhibition was 62.4% (rep main protease; enzyme activity, inhibitor, FRET; 10 µM).
`CCN1/C(=C/C(C)=O)Sc2ccc(F)cc21` has an inhibition of 2.03% (SLC6A4; ligand displacement, radioligand; 10 µM).
For `O=C(NCc1cc(O)c(O)c(Br)c1)c1ccc2ccccc2c1`, the inhibition was 19.4% (rep papain-like protease; enzyme activity, inhibitor, FRET; 10 µM).
The Emax of `CN1CCc2cccc3c2[C@H]1Cc1ccc(O)c(O)c1-3` is reported as roughly 100% (D(1A) dopamine receptor (DRD1, Homo sapiens, UniProt P21728); cAMP, agonist).
